In publication PMC3640569 (Food biophysics, 2012):
In brackets after ≈: the same amount, converted by molar mass. Several values for one entry are separate records, joined by “and”; a condition that tells them apart may be missing. Identical values can stand only once. Entries after “also recorded” stand apart in the source; their conditions may differ. One block for each compound: values may come before it.

What was measured:
In vitro digestion model = assay type: in vitro ADME; settings: 20 wt% MCT nanoemulsion, 2.8 mM PMF, Fa-SSIF
Method in brief: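 A nanoemulsion (20 wt% MCT, 2 wt% Tween 20, 2.8 mM PMF) was added to fasted SSIF (100 mM NaCl, 5 mM CaCl₂, 5 mg/mL bile extract, 0.6 mg/mL lipase, 5 mM phosphate). It was equilibrated 10 min to 37 °C at pH 7.00, and lipolysis was started with pancreatic extract. pH was held by pH-stat with 2 M NaOH. Timed samples were stopped with 4-BBBA and centrifuged (4000 rpm, 30 min, RT). The supernatant micelle phase was diluted 1:10 in DMSO and read at 330 nm. Done in triplicate.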

[1] = Oil-water partition coefficient estimated from saturation concentrations; assay type: physicochemical
[2] = Organic phase solubility of PMF; assay type: physicochemical
Method in brief: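 Thermal quenching: weighed PMF was stirred into MCT or LCT (corn oil) for 1 h at 90–100 °C, cooled to 25 °C and held up to 72 h. Crystals were inspected visually and by optical microscopy. Saturation concentration was the mean of four measurements at the highest PMF loadings.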

[3] = Solubility of PMF in simulated small intestinal fluids; assay type: physicochemical; settings: 0.05 % PVA or HPMC in SSIF
Method in brief: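 PMF in DMSO was mixed with buffer, fasted SSIF or fed SSIF (150 mM NaCl, 10 mM CaCl₂, 15 mg/mL bile, 2.4 mg/mL lipase), with or without 0.05 % PVA or HPMC. Samples were stirred constantly for 72 h at 37 °C and centrifuged to remove crystals. Soluble PMF in the supernatant was measured by UV-vis at 330 nm.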

[4] = Aqueous phase solubility of PMF; assay type: physicochemical
Method in brief: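 Solvent injection: 1 % PMF in DMSO was injected into aqueous solutions of water-soluble polymers (0–5 %) or polymer-free buffer, giving a final 56 µM PMF. Mixtures were stirred at 120 rpm for 72 h at 25 °C, then centrifuged (4000 rpm, 15 min) to remove crystals. Supernatant PMF was read by UV-vis at 330 nm against a calibration curve. Runs were done in duplicate or triplicate and reported as mean ± SD.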

Theoretical prediction = test: Theoretical prediction
Method in brief: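 Calculated, not measured: maximum PMF dissolvable in the oil-water system at equilibrium was derived with a mass-balance equation (Eq. 1). Inputs were the masses of solute, oil and water and the experimentally measured saturation concentrations of PMF in each carrier oil (thermal quenching) and in buffer (solvent injection), assuming oil-water partitioning.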

[5] = Encapsulation of PMF in oil-in-water nanoemulsions; assay type: physicochemical
Method in brief: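 Oil phase was 1 wt% PMF dissolved in MCT at 90–100 °C. Aqueous phase was 2 wt% Tween 20 in 5 mM phosphate, pH 7.0. Both were kept above 50 °C, blended 2 min, then given five microfluidizer passes at 12,000 psi. Oil content was 2.5–20 % at a PMF:oil ratio of 1:100 (initial 0.56–5.6 mM). After storage, dispersed and total PMF (remixed sample) were measured by UV-vis at 330 nm.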

[6] = cited from earlier work
[7] = rat, 2 to 9 mg per day in a 71 kcal per day diet; cited from earlier work

concentration of PMF in the micelle phase (In vitro digestion model; after 3 min digestion): around 3 µM | concentration of PMF in the micelle phase (In vitro digestion model; after 120 min digestion): around 16 µM | oil-water partition coefficient KOW (=CSO*/CSW*) ([1]; LCT / buffer): about 4,520 | oil-water partition coefficient KOW (=CSO*/CSW*) ([1]; MCT / buffer): ~6,560 | saturation concentration in the oil phase (CSO*) ([2]; LCT): around 1.55 mg/mL | saturation concentration in the oil phase (CSO*) ([2]; LCT (corn oil), 25 °C, 72 h storage): 4.2 mM and 4.2 ± 0.4 mM | saturation concentration in the oil phase (CSO*) ([2]; MCT): ~2.2 mg/mL | solubility at 72 h ([2]; oil phases (LCT, MCT), 25 °C, oil or lipid, thermodynamic from solid): 4 to 6 mM (≈ 1430 to 2150 µg/mL) | effect of water-soluble polymers on solubility in SSIFs [3]: little influence | PMF solubilized per 100 g of solution ([4]; 0.5 % HPMC aqueous phase): about 0.36 mg per 100 g | increase in PMF concentration in aqueous phase by water-soluble polymers ([4]; certain types and amounts of polymer (HPMC, PVA)): ~10 fold | saturation concentration in water / buffer solution ([4]; no polymer, 25 °C, 72 h): 0.93 µM and ≈ 0.93 µM | solubility kinetic at 72 h ([4]; pure buffer solution, 25 °C, aqueous buffer, kinetic from dmso stock): 0.33 µg/mL (≈ 0.921 µM) | soluble PMF at saturation predicted using Eq. 1 (Theoretical prediction; 2.5 % fat MCT nanoemulsion): 0.15 mM | soluble PMF at saturation predicted using Eq. 1 (Theoretical prediction; 5 % fat MCT nanoemulsion): 0.31 mM | soluble PMF at saturation predicted using Eq. 1 (Theoretical prediction; 10 % fat MCT nanoemulsion): 0.61 mM | soluble PMF at saturation predicted using Eq. 1 (Theoretical prediction; 20 % fat MCT nanoemulsion): 1.22 mM | saturation concentration calculated using Eq. 1 (Theoretical prediction; 20 wt% LCT nanoemulsion): 0.84 mM | encapsulation efficiency ([5]; 2.5 % fat (MCT), 20 days storage): 21% | encapsulated PMF in nanoemulsion ([5]; 2.5 % fat (MCT), initial 0.56 mM PMF, 20 days storage): ≈ 0.12 mM | encapsulation efficiency ([5]; 5 % fat (MCT), 20 days storage): 21% | encapsulated PMF in nanoemulsion ([5]; 5 % fat (MCT), initial 1.4 mM PMF, 20 days storage): ~0.29 mM | encapsulation efficiency ([5]; 10 % fat (MCT), 20 days storage): 20% | encapsulated PMF in nanoemulsion ([5]; 10 % fat (MCT), initial 2.8 mM PMF, 20 days storage): ~0.55 mM | encapsulation efficiency ([5]; 20 % fat (MCT), 20 days storage): 42% | encapsulated PMF in nanoemulsion ([5]; 20 % fat (MCT), initial 5.6 mM PMF, 20 days storage): ~2.33 mM | encapsulation efficiency ([5]; 20 wt% LCT, initial PMF 5.6 mM, 72 h): around 48% | encapsulation efficiency ([5]; 20 wt% MCT, initial PMF 5.6 mM, 72 h): ~69% | encapsulation efficiency ([5]; 20 wt% oil (LCT or MCT), initial PMF 0.56, 1.4 and 2.8 mM, 72 h): 75 to 100%
Compound: COc1ccc(-c2cc(=O)c3c(O)c(OC)c(OC)c(OC)c3o2)cc1 [PMF, 5-hydroxy-6,7,8,4'-tetramethoxy-flavone]
effect of polymer on aqueous solubility ([4]; polyethylene glycol (PEG)): ineffective at increasing solubility; also recorded: little effect | effect of polymer on aqueous solubility ([4]; β-cyclodextrin (CD)): ineffective at increasing solubility; also recorded: little effect | reported saturation level in pure water [6]: ≈ 0.9 µM

Compound: COc1ccc(-c2cc(=O)c3c(OC)c(OC)c(OC)c(OC)c3o2)cc1OC [nobiletin]
anti-carcinogenic effect [7]: significant anti-carcinogenic effect
